LGR2 antag – inhibitors of bursicon-induced Drosophila LGR2 receptor cAMP signaling. HEK293 LGR2, CRE-luciferase, bursicon-stimulated, 4 h. inhibition, % at 9.99 µM. 380,000 compounds, 0.35% hits;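 active = drop in luminescence signal, shown as inhibition above about 50% in the replicate tests, limit read from the data, passing the limit was not always enough; inconclusive = probably only some replicates passing the limit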;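 note: agonist challenge used bursicon conditioned medium at about half maximal strength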
EWS-Fli inh – inhibitors of EWS/Fli oncoprotein transcriptional activity | inhibition, % at 12.6 µM | 350,000 compounds, 0.67% hits | AID 651661 | A673 NR0B1-luciferase reporter, viability-normalised;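 active = mean inhibition of at least 50% after viability correction, with every replicate also passing that limit; inconclusive = mean reaches 50% but only one of two replicates passes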;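 note: firefly luciferase signal divided by Alamar Blue viability fluorescence both relative to DMSO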
TROY NFkB inh – blocks TROY-dependent signaling in reporter cells. Q293 LMP1-TROYcd NF-kB luciferase reporter, 4 h. inhibition, % at 10 µM. 360,000 compounds, 0.98% hits. AID 1347056;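 active = compounds whose plate-normalised and pattern-corrected inhibition of the luciferase reporter signal at the single screening dose is 50% or more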
Xi reactivation – activators of X-chromosome reactivation in mouse fibroblasts. XiGFP mouse fibroblasts, % GFP-positive cells imaging, 3 d; cells co-treated with 5-aza-dC sensitizer; scaled so ellipticine positive control = 100%. activation, % at 7.58 µM. 360,000 compounds, 0.055% hits;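 active = mean normalized replicate activation at least 10% and every replicate at or above 10%; inconclusive = only one of the two criteria met; inactive = mean below 10% and not all replicates reach 10%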;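 note: 0% = median of on-plate neutral control wells and 100% = ellipticine 6 µM median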
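Assay system: SV40-immortalized XiGFP fibroblast cells, line 68-5-11; buffer or medium: DMEM plus 5-aza-dC sensitizer; compound: one concentration, pinned; timing: compounds 3 days, fix/stain 15 min at room temperature; benchmarks: positive control ellipticine, 6 µM final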
TWEAK Fn14 block – inhibitors of TWEAK-Fn14 interaction signaling; TWEAK-stimulated Fn14 reporter cells, luciferase luminescence, 8 h; inhibition, % at 10 µM; 360,000 compounds, 2% hits; in the data active = inhibition above about 50%
FN deposition inh – fibronectin deposition inhibition; AID 743247; AH1F fibroblasts, Alexa488-fibronectin deposition fluorescence, overnight; 350,000 compounds, 0.086% hits; inhibition, % at 12.6 µM;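 active = mean inhibition across replicates of 30% or more, regardless of how many single replicates reach that level; inconclusive = mean under 30% yet at least half of replicates reach 30%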;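 note: positive control wells lacked labelled fibronectin entirely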
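Test system: AH1F fibroblast monolayer depositing Alexa488-labelled fibronectin into matrix. Input: 10000 cells per well. Technique: fluorescence, ex 485 nm, em 525 nm. Buffer or medium: DMEM plus 2% serum, read in PBS. Timing: 1 h cell adhesion before compound, then overnight fibronectin incubation. Compound: single dose, pinned. Read-out basis: inhibition from reduced deposited-fibronectin fluorescence.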
* marks the source's active call; other numbers are inactive results; ? = inconclusive; . = not tested or not shown; ! = not active in a repeat. Most compounds without a hit are left out; they make up all but 2.3% or so of the library.

SMILES | LGR2 antag | EWS-Fli inh | TROY NFkB inh | Xi reactivation | TWEAK Fn14 block | FN deposition inh
CC(c1ccccc1)c1nnc(NC(=O)c2ccc3c(c2)OCO3)s1 (stereo unspecified) | -20.1 | 21.4 | -33.0 | 0.2 | 2.8 | 2.7
CN(C)c1ccc(N=C/C=C2\N(C)c3ccccc3C2(C)C)cc1 | . | . | 11.8 | . | 51.5* | .
FC(F)Sc1ccc(NC(=S)NC(c2ccccc2)c2ccccc2)cc1 | 44.1 | 38.1 | 52.1* | 0.0 | 54.0* | -1.1
CCCCC1CCC(c2nc(-c3ccccn3)no2)CC1 (stereo unspecified) | . | . | 25.4 | . | 55.5* | .
Cc1ccc(C(=O)OCn2ncc(Cl)c(Cl)c2=O)cc1 | . | . | 68.1* | . | 105.6* | 16.9*
O=C(NC12CCC(O)C(SC1)/C2=N/O)c1ccccc1 (stereo unspecified) | . | . | -8.2 | . | 83.0* | -5.0
CN(C)c1ccc(/C=C/c2ccc3c4ccccc4ccc3[n+]2-c2ccccc2)cc1 | ? | 61.7* | 71.9* | 0.2 | 74.0* | 27.3
COc1ccc(/C=N/Nc2nc(-c3ccc(C)cc3)c(NC(C)=O)s2)cc1OC | 8.7 | -6.5 | -2.6 | 0.2 | -10.4 | 0.2
O=C(C[C@@H]1C=C[C@H](NS(=O)(=O)c2ccccc2)[C@@H](CO)O1)NCc1ccncn1 | -15.4 | 2.9 | . | -0.5 | . | .
Cc1ccc(S(=O)(=O)N2C[C@H]3n4c(=O)ccc(=O)n4C[C@H](OC(=O)NCC4CCCCC4)[C@@]3(O)C2)cc1 | 25.4 | 40.2 | 15.8 | 0.1 | 61.1* | -5.3
COC(=O)c1cc(Cl)c(NC(=O)c2cc3ccccc3o2)cc1OC | . | . | . | . | 54.3* | .
C[C@@H]1CCCCO[C@H](CN(C)S(=O)(=O)c2ccc(Cl)cc2)[C@@H](C)CN([C@@H](C)CO)C(=O)c2cc(NC(=O)c3ccccc3)ccc2O1 | 20.5 | 6.9 | . | 0.1 | . | .
COc1cccc(-c2ccc([C@H]3[C@H](CO)N4C(=O)CN(C(=O)C5CC5)C[C@@H]34)cc2)c1 | 1.5 | -15.8 | . | 0.0 | . | -1.5
C[C@H]1CN([C@@H](C)CO)C(=O)c2cc(NC(=O)Nc3ccccc3)ccc2O[C@@H]1CN(C)S(=O)(=O)c1ccccc1 | 7.3 | 4.1 | . | -0.2 | . | .
O=C(N/N=C/c1ccc2c(c1)OCO2)c1cccnc1 | -34.2 | -41.7 | -9.1 | 0.2 | -14.2 | -2.4
C[C@@H]1CN([C@H](C)CO)C(=O)c2cc(C#CC3(O)CCCC3)cnc2O[C@@H]1CN(C)C(=O)C1CC1 | 16.5 | -9.6 | . | -0.4 | . | .
CN(C)c1ccc(-c2ccnc3c2CC(C)(C(=O)NCc2cccs2)O3)cc1 (stereo unspecified) | -4.5 | 47.0 | 11.7 | 0.2 | 16.9 | 9.6
Cc1cc(N(C)C)ccc1N=Nc1ccc2ncccc2c1 | -42.8 | -4.3 | 24.4 | 0.2 | -16.4 | 5.7
Cc1ccc(-c2nnc(-c3ccccc3)c(-c3ccccc3)n2)cc1 | 7.4 | 1.2 | -17.6 | 0.1 | -3.8 | 3.0
CN1/C(=C\C=Nc2ccc3ccccc3c2)C(C)(C)c2ccccc21 | . | . | 65.5* | . | 2.7 | .
FC(F)(F)c1ccc(-c2nc3ccccc3s2)cc1 | -86.2 | -65.5 | 18.8 | 0.4 | 23.0 | -2.7
c1ccc(CN2CCN(c3nc4ccccc4c4ccccc34)CC2)cc1 | . | . | 8.7 | . | 1.0 | .
Cc1ccc2nc(/C(C#N)=C/c3cn[nH]c3-c3ccc(F)cc3)[nH]c2c1 | . | . | 16.0 | . | 59.0* | .
O=C(C[C@H]1C=C[C@@H](NC(=O)c2ccc3c(c2)OCO3)[C@@H](CO)O1)NC1Cc2ccccc2C1 | -6.8 | . | . | 0.5 | . | -14.5
COC(=O)c1sc(NC(=S)NC(=O)c2ccccc2F)nc1C | -11.0 | -48.3 | 21.1 | 0.0 | 52.3* | 13.6
SMILES | LGR2 antag | EWS-Fli inh | TROY NFkB inh | Xi reactivation | TWEAK Fn14 block | FN deposition inh
Cc1ccoc1C(=O)Nc1ccc2ccccc2c1 | 60.0* | 51.4* | 0.6 | 0.0 | 35.5 | 4.6
O=C(CSc1nnc(SCc2ccccc2)s1)N/N=C/c1c[nH]c2ccccc12 | -16.1 | 2.7 | -15.2 | -0.1 | 21.4 | -6.3
CCCCC(CC)CN=C(N)NC(N)=NCCCCCCN=C(N)NC(N)=NCC(CC)CCCC (stereo unspecified) | . | . | 71.1* | . | 105.3* | .
COc1ccc(NC(=O)N(C)C[C@@H]2Oc3ccc(NS(=O)(=O)c4ccc(F)cc4)cc3C(=O)N([C@@H](C)CO)C[C@H]2C)cc1 | -32.9 | -0.6 | . | 0.0 | . | 2.3
COc1ccc(-c2ccc(C3[C@H]4CNC[C@@H]3N4C(=O)Nc3cccc(OC)c3)cc2)cc1 (stereo partly specified) | -14.4 | 58.9*! | . | 0.0 | . | -27.5
O=C(c1cn(Cc2ccccc2)nc1-c1ccccc1)N1CCN(c2ccccn2)CC1 | -2.3 | 53.9* | 0.9 | 0.3 | 16.5 | 0.5
O=C(c1cc(-c2ccc(Cl)c(Cl)c2)on1)N1CCOCC1 | -75.5 | -111.6 | -26.0 | 0.2 | -13.2 | -1.6
O=C(Nc1nnc(Cc2c[nH]c3ccccc23)s1)c1ccc(Cl)cc1Cl | . | 1.3 | -4.0 | 0.3 | 65.4* | -1.3
Cc1ccc(OCC(=O)c2c(O)c3ccccc3oc2=O)cc1C | . | . | 61.8* | . | 7.1 | .
c1ccc2c(c1)-c1cccc3cncc-2c13 | -15.7 | -24.2 | -51.3 | 0.0 | -16.4 | 4.2
Nc1cccc2c1C(=O)N(C(=O)c1ccco1)C2=O | 16.9 | -3.5 | -23.0 | 0.5 | -13.1 | 6.5
Cc1ccc(SCc2cc(=O)[nH]c(/N=C(\N)Nc3ccccc3Sc3ccccc3)n2)cc1 | 12.7 | . | -1.5 | 0.0 | 65.5* | 1.4
COc1ccc(NC(=O)N(C)C[C@@H]2Oc3cc(-c4ccc(C)cc4)ccc3S(=O)(=O)N([C@@H](C)CO)C[C@@H]2C)cc1 | -10.3 | 22.3 | . | 0.3 | . | .
Cc1ccc(C(C)C)c(OCC(=O)NN2C(=O)c3ccccc3C2=O)c1 | -5.2 | 12.6 | -4.7 | 0.0 | 3.3 | 7.0
O=C(c1ccccc1)N1CCC(c2nc(-c3ccc(S(=O)(=O)N4CCOCC4)cc3)no2)CC1 | . | . | . | . | 62.5* | .
Cc1noc(C)c1CSc1nc2ccccc2nc1NS(=O)(=O)c1ccc(Cl)cc1 | . | . | 57.4* | . | 18.1 | .
CS(=O)(=O)c1ccc(CNC(=O)C2(C(F)(F)F)CC(CCCO)CCCO2)cc1 (stereo unspecified) | 0.0 | 58.6* | . | -0.3 | . | -1.5
CCCCCCN1C[C@@H](O)[C@H](n2cc(C3CC3)nn2)C[C@@H]1c1ccc(Cl)cc1 | 20.0 | -7.2 | 2.9 | 0.5 | 14.0 | -6.1
O=C(Nc1ccc([N+](=O)[O-])cc1)C1CC1(c1ccccc1)c1ccccc1 (stereo unspecified) | 23.5 | . | 69.9* | -0.1 | 32.5 | -1.0
COC(=O)C1=C(C(=O)OC)[C@@H]2N(Cc3ccccc3)c3ccccc3[C@@]23C[C@@H](C(=O)OC)N(C(=O)COCc2ccccc2)C3=N1 | . | . | 24.1 | . | 50.9* | .
C[C@H](CO)N1C[C@H](C)[C@H](CN(C)S(C)(=O)=O)OCCCC[C@H](C)Oc2ccc(NS(=O)(=O)c3cccs3)cc2C1=O | -21.8 | -5.1 | . | -1.0 | . | .
Cc1ccc(C)c(C(=O)Cn2ncc(Cl)c(Cl)c2=O)c1 | -3.8 | . | 2.6 | . | 68.3* | .

Screens from PubChem.
